# Laboratory results published in ChEMBL document CHEMBL5724801, “EUbOPEN Chemogenomics Library - Multiplex” (2024).
# Values joined by “and” are separate entries in the source; they are usually repeats but may differ in a detail not shown here. Identical values can stand only once.
# Test system: U2OS
# Assay: Multiplex assay against U2OS
# Type: toxicity, cell-based
# Settings: human
# Procedure, shortened: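 Phenotypes for tubulin, mitochondrial mass and membrane permeability are expressed as per cents of healthy-nucleus cells. Cells were stained live at seeding with Hoechst33342, BioTracker Green Microtubule Cytoskeleton Dye, MitoTracker Red and Annexin V Alexa Fluor 680, then imaged after compound addition on a CQ1 microscope at 37°C and 5% CO2. Machine-learning gating in CellPathfinder separated Hoechst high-intensity objects from normal cells, divided normal cells by nuclear state (healthy, pyknosed, fragmented) and divided pyknosed cells into mitotic or apoptotic.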
# [1] = 12 h, 1 µM, compound concentration 1 uM
# [2] = 12 h, 10 µM, compound concentration 10 uM
# [3] = 24 h, 1 µM, compound concentration 1 uM
# [4] = 24 h, 10 µM, compound concentration 10 uM
# [5] = 48 h, 1 µM, compound concentration 1 uM
# [6] = 48 h, 10 µM, compound concentration 10 uM
compound,measurement,setting,value
CCCCC(=O)N(Cc1ccc(-c2ccccc2-c2nnn[nH]2)cc1)[C@H](C(=O)O)C(C)C,Population Apoptotic (%),[1],85% and 100%
same,Population Fragmented Nuclei (%),[1],28% and 15%
same,Population Healthy Nuclei (%),[1],63% and 79%
same,Population Hoechst High Intensity Objects (%),[1],1% and 3%
same,Population Membrane Permeable-Phenotype (%),[1],8% and 9%
same,Population Mitochondria Different-Phenotype (%),[1],3% and 5%
same,Population Mitotic Cells (%),[1],14% and 0%
same,Population Normal (%),[1],98% and 96%
same,Population Pyknosed Nuclei (%),[1],8% and 4%
same,Population Tubulin-Different-Phenotype (%),[1],4% and 2%
same,Total Cell Count,[1],259 and 130
same,Population Apoptotic (%),[2],75%
same,Population Fragmented Nuclei (%),[2],35% and 24%
same,Population Healthy Nuclei (%),[2],55% and 71%
same,Population Hoechst High Intensity Objects (%),[2],1% and 0%
same,Population Membrane Permeable-Phenotype (%),[2],3% and 1%
same,Population Mitochondria Different-Phenotype (%),[2],2%
same,Population Mitotic Cells (%),[2],25%
same,Population Normal (%),[2],98% and 99%
same,Population Pyknosed Nuclei (%),[2],9% and 3%
same,Population Tubulin-Different-Phenotype (%),[2],2% and 0%
same,Total Cell Count,[2],218 and 108
same,Population Apoptotic (%),[3],86% and 83%
same,Population Fragmented Nuclei (%),[3],23% and 10%
same,Population Healthy Nuclei (%),[3],68% and 77%
same,Population Hoechst High Intensity Objects (%),[3],2% and 6%
same,Population Membrane Permeable-Phenotype (%),[3],5% and 9%
same,Population Mitochondria Different-Phenotype (%),[3],3% and 6%
same,Population Mitotic Cells (%),[3],13% and 16%
same,Population Normal (%),[3],97% and 93%
same,Population Pyknosed Nuclei (%),[3],7% and 12%
same,Population Tubulin-Different-Phenotype (%),[3],2% and 7%
same,Total Cell Count,[3],289 and 158
same,Population Apoptotic (%),[4],82% and 84%
same,Population Fragmented Nuclei (%),[4],31% and 22%
same,Population Healthy Nuclei (%),[4],59% and 67%
same,Population Hoechst High Intensity Objects (%),[4],2% and 0%
same,Population Membrane Permeable-Phenotype (%),[4],3% and 4%
same,Population Mitochondria Different-Phenotype (%),[4],2% and 8%
same,Population Mitotic Cells (%),[4],17% and 15%
same,Population Normal (%),[4],97% and 100%
same,Population Pyknosed Nuclei (%),[4],8% and 9%
same,Population Tubulin-Different-Phenotype (%),[4],2% and 6%
same,Total Cell Count,[4],272 and 135
same,Population Apoptotic (%),[5],86% and 85%
same,Population Fragmented Nuclei (%),[5],17% and 20%
same,Population Healthy Nuclei (%),[5],75% and 68%
same,Population Hoechst High Intensity Objects (%),[5],2% and 3%
same,Population Membrane Permeable-Phenotype (%),[5],5% and 7%
same,Population Mitochondria Different-Phenotype (%),[5],3%
same,Population Mitotic Cells (%),[5],13% and 15%
same,Population Normal (%),[5],97% and 96%
same,Population Pyknosed Nuclei (%),[5],7% and 10%
same,Population Tubulin-Different-Phenotype (%),[5],2% and 3%
same,Total Cell Count,[5],397 and 201
same,Population Apoptotic (%),[6],83% and 87%
same,Population Fragmented Nuclei (%),[6],22% and 21%
same,Population Healthy Nuclei (%),[6],70% and 60%
same,Population Hoechst High Intensity Objects (%),[6],1% and 4%
same,Population Membrane Permeable-Phenotype (%),[6],6% and 4%
same,Population Mitochondria Different-Phenotype (%),[6],2% and 3%
same,Population Mitotic Cells (%),[6],16% and 12%
same,Population Normal (%),[6],98% and 95%
same,Population Pyknosed Nuclei (%),[6],7% and 17%
same,Population Tubulin-Different-Phenotype (%),[6],2% and 6%
same,Total Cell Count,[6],347 and 188
CC(F)(F)CN1CCOc2c(nn(-c3ccccc3Cl)c2-c2ccc(Cl)cc2)C1=O,Population Apoptotic (%),[1],81% and 100%
same,Population Healthy Nuclei (%),[1],53% and 71%
same,Population Hoechst High Intensity Objects (%),[1],2% and 0%
same,Population Membrane Permeable-Phenotype (%),[1],3%
same,Population Mitotic Cells (%),[1],18% and 0%
same,Population Normal (%),[1],97% and 99%
same,Population Tubulin-Different-Phenotype (%),[1],8% and 4%
same,Total Cell Count,[1],219 and 121
same,Population Apoptotic (%),[2],83% and 60%
same,Population Healthy Nuclei (%),[2],62% and 71%
same,Population Hoechst High Intensity Objects (%),[2],1%
same,Population Membrane Permeable-Phenotype (%),[2],10%
same,Population Mitotic Cells (%),[2],16% and 40%
same,Population Normal (%),[2],98%
same,Population Tubulin-Different-Phenotype (%),[2],14% and 5%
same,Total Cell Count,[2],216 and 130
same,Population Apoptotic (%),[3],95% and 90%
same,Population Healthy Nuclei (%),[3],55% and 71%
same,Population Hoechst High Intensity Objects (%),[3],4% and 1%
same,Population Membrane Permeable-Phenotype (%),[3],9%
same,Population Mitotic Cells (%),[3],4% and 10%
same,Population Normal (%),[3],95% and 98%
same,Population Tubulin-Different-Phenotype (%),[3],6% and 13%
same,Total Cell Count,[3],246 and 155
same,Population Apoptotic (%),[4],70% and 80%
same,Population Healthy Nuclei (%),[4],63% and 77%
same,Population Hoechst High Intensity Objects (%),[4],1%
same,Population Mitotic Cells (%),[4],29% and 20%
same,Population Normal (%),[4],98%
same,Population Tubulin-Different-Phenotype (%),[4],7% and 5%
same,Total Cell Count,[4],248 and 154
same,Population Apoptotic (%),[5],94% and 89%
same,Population Healthy Nuclei (%),[5],66% and 69%
same,Population Hoechst High Intensity Objects (%),[5],4% and 1%
same,Population Membrane Permeable-Phenotype (%),[5],6% and 7%
same,Population Mitotic Cells (%),[5],5% and 10%
same,Population Normal (%),[5],95% and 98%
same,Population Tubulin-Different-Phenotype (%),[5],3% and 6%
same,Total Cell Count,[5],333 and 203
same,Population Apoptotic (%),[6],96% and 88%
same,Population Healthy Nuclei (%),[6],68% and 72%
same,Population Hoechst High Intensity Objects (%),[6],1% and 4%
same,Population Membrane Permeable-Phenotype (%),[6],8%
same,Population Mitotic Cells (%),[6],3% and 11%
same,Population Normal (%),[6],98% and 95%
same,Population Tubulin-Different-Phenotype (%),[6],6% and 4%
same,Total Cell Count,[6],322 and 204
COc1ccc2c(c1)C(C(=O)N(Cc1ccc(N(C)C)cc1)c1ccc(C(C)C)cc1)CCC2.Cl (configuration not stated),Population Apoptotic (%),[1],70%
same,Population Fragmented Nuclei (%),[1],36% and 17%
same,Population Healthy Nuclei (%),[1],54% and 73%
same,Population Hoechst High Intensity Objects (%),[1],4% and 3%
same,Population Membrane Permeable-Phenotype (%),[1],8% and 9%
same,Population Mitochondria Different-Phenotype (%),[1],5% and 3%
same,Population Mitotic Cells (%),[1],29% and 30%
same,Population Normal (%),[1],95% and 96%
same,Population Pyknosed Nuclei (%),[1],9% and 8%
same,Population Tubulin-Different-Phenotype (%),[1],4% and 2%
same,Total Cell Count,[1],264 and 122
same,Population Apoptotic (%),[2],38% and 60%
same,Population Fragmented Nuclei (%),[2],27% and 16%
same,Population Healthy Nuclei (%),[2],50% and 60%
same,Population Hoechst High Intensity Objects (%),[2],4%
same,Population Membrane Permeable-Phenotype (%),[2],73% and 43%
same,Population Mitochondria Different-Phenotype (%),[2],55% and 73%
same,Population Mitotic Cells (%),[2],61% and 40%
same,Population Normal (%),[2],95%
same,Population Pyknosed Nuclei (%),[2],22% and 23%
same,Population Tubulin-Different-Phenotype (%),[2],80% and 58%
same,Total Cell Count,[2],224 and 113
same,Population Apoptotic (%),[3],75% and 100%
same,Population Fragmented Nuclei (%),[3],27% and 18%
same,Population Healthy Nuclei (%),[3],61% and 73%
same,Population Hoechst High Intensity Objects (%),[3],4% and 2%
same,Population Membrane Permeable-Phenotype (%),[3],5%
same,Population Mitochondria Different-Phenotype (%),[3],4% and 1%
same,Population Mitotic Cells (%),[3],24% and 0%
same,Population Normal (%),[3],95% and 97%
same,Population Pyknosed Nuclei (%),[3],11% and 7%
same,Population Tubulin-Different-Phenotype (%),[3],4% and 2%
same,Total Cell Count,[3],273 and 146
same,Population Apoptotic (%),[4],71% and 86%
same,Population Fragmented Nuclei (%),[4],25% and 20%
same,Population Healthy Nuclei (%),[4],50% and 57%
same,Population Hoechst High Intensity Objects (%),[4],2% and 9%
same,Population Membrane Permeable-Phenotype (%),[4],54% and 45%
same,Population Mitochondria Different-Phenotype (%),[4],42% and 53%
same,Population Mitotic Cells (%),[4],28% and 13%
same,Population Normal (%),[4],97% and 90%
same,Population Pyknosed Nuclei (%),[4],24% and 22%
same,Population Tubulin-Different-Phenotype (%),[4],49% and 48%
same,Total Cell Count,[4],224 and 115
same,Population Apoptotic (%),[5],80% and 93%
same,Population Fragmented Nuclei (%),[5],21% and 17%
same,Population Healthy Nuclei (%),[5],65% and 73%
same,Population Hoechst High Intensity Objects (%),[5],2% and 3%
same,Population Membrane Permeable-Phenotype (%),[5],10% and 6%
same,Population Mitochondria Different-Phenotype (%),[5],5% and 4%
same,Population Normal (%),[5],97% and 96%
same,Population Pyknosed Nuclei (%),[5],13% and 8%
same,Population Tubulin-Different-Phenotype (%),[5],3% and 2%
same,Total Cell Count,[5],369 and 203
same,Population Apoptotic (%),[6],73% and 92%
same,Population Fragmented Nuclei (%),[6],21% and 26%
same,Population Healthy Nuclei (%),[6],47% and 49%
same,Population Hoechst High Intensity Objects (%),[6],3% and 8%
same,Population Membrane Permeable-Phenotype (%),[6],43%
same,Population Mitochondria Different-Phenotype (%),[6],26% and 36%
same,Population Normal (%),[6],96% and 91%
same,Population Pyknosed Nuclei (%),[6],30% and 24%
same,Population Tubulin-Different-Phenotype (%),[6],31% and 42%
same,Total Cell Count,[6],265 and 126
